Measured values as given in ChEMBL document CHEMBL4680071, “Structure guided generation of thieno[3,2-d]pyrimidin-4-amine Mycobacterium tuberculosis bd oxidase inhibitors” (RSC Med Chem, 2021).

What was measured:
[1] = Inhibition of cytochrome-bd oxidase in Mycobacterium tuberculosis H37Rv assessed as replicating ATP by measuring ATP depletion incubated for 15 hrs in absence of Q203 by BacTiter-Glo luminescence assay
In short: (§1)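 Cultures grown in Middlebrook 7H9 with 0.05% Tween 80, 0.5% glycerol, BSA fraction V, D-glucose and NaCl. Cells pelleted, resuspended in glycerol-free medium at about 10^7 CFU/mL, added to compound dilutions. Plates incubated 15 h at 37°C. BacTiter-Glo reagent added, luminescence read after 12 min to give ATP level. IC50 from curve fitting.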

[2] = Inhibition of cytochrome-bd oxidase in Mycobacterium tuberculosis clinical isolate N0145 assessed as replicating ATP by measuring ATP depletion incubated for 15 hrs in absence of Q203 by BacTiter-Glo luminescence assay; in short: as §1
[3] = Inhibition of […] tuberculosis Erdman assessed as replicating ATP by measuring ATP depletion incubated for 15 hrs in presence of Q203 by BacTiter-Glo luminescence assay; design: species or system Mycobacterium tuberculosis str. Erdman; in short: as §1

SMILES | IC50 [1] | IC50 [2] | IC50 [3]
COc1nc2ccc(Br)cc2cc1[C@@H](c1ccccc1)[C@@](O)(CCN(C)C)c1cccc2ccccc12 [BEDAQUILINE] | 40 µM | 10 µM | –
CCCCNc1nc(CC)nc2sc(C)cc12 | – | – | 3.2 µM
CCc1nc(NCCCc2ccccc2)c2cc(C)sc2n1 | – | – | 0.083 µM
